As usually defined, the IC50 is the concentration that inhibits the measured activity by half. What is called Ki is a measure of affinity in units of concentration, obtained from inhibition or displacement. For orientation: Km means the concentration of substrate that gives half-maximal velocity. As usually defined, the Vmax is the top rate of the reaction or transport when substrate is in excess. Usually inhibition stands for how much of the control response was suppressed. A high value points to a strong effect.

From ChEMBL document CHEMBL3585321, “Synthesis and antimicrobial activity of chloramphenicol-polyamine conjugates” (Bioorg Med Chem, 2015) come the findings set out here.

In series [1] the test system is Escherichia coli. In words: Antibacterial activity against wild type Escherichia coli K-12 assessed as inhibition of bacterial growth at antibacterial IC50 level in presence of 10 times IC50 levels of putrescine. The class given is functional, organism-based. In outline: (§1)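 Cells started at A560 0.020 in M9 medium with drug at its own growth IC50, alone or with putrescine, spermidine or spermine at 10×IC50. Cultures run until the drug-free control reached A560 0.800. Growth given as percent of control optical density. At least three experiments, two replicates each, mean±SD, p<0.05.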

Series [2] has as its system Escherichia coli. In words: Potency index, ratio of IC50 against wild type Escherichia coli K-12 to IC50 against Escherichia coli BL21(DE3) expressing delta-tolC gene. The class given is functional.
For series [3], the system named is Staphylococcus aureus. Nature of the series: Antibacterial activity against methicillin-resistant Staphylococcus aureus GRE2372 assessed as inhibition of bacterial growth. The class given is functional, organism-based.
For series [4], the system named is Escherichia coli. Nature of the series: Antibacterial activity against wild type Escherichia coli K-12 assessed as inhibition of bacterial growth at antibacterial IC50 level in presence of 10 times IC50 levels of spermine. The class given is functional, organism-based. In outline:
as §1

Series [5] deals with Escherichia coli. In words: Antibacterial activity against Escherichia coli BL21(DE3) expressing delta-tolC gene assessed as inhibition of bacterial growth. The class given is functional, organism-based. In outline:
(§2)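 IC50 from bacterial cultures grown in LB medium without drug or with drug across a range of concentrations, reported in μM. Three independent experiments, each with two replicates, given as mean±SD.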

In series [6] the test system is Escherichia coli. Nature of the series: Antibacterial activity against Escherichia coli Rosetta(DE3) containing rare tRNA genes and chloramphenicol resistant gene in pLysS plasmid assessed as inhibition of bacterial growth. The class given is functional, organism-based. In outline:
as §2

For series [7], the system named is Staphylococcus aureus. Nature of the series: Antibacterial activity against methicillin-resistant Staphylococcus aureus GRE2691 assessed as inhibition of bacterial growth. The class given is functional, organism-based.
Series [8] concerns Escherichia coli. In words: Antibacterial activity against wild type Escherichia coli K-12 assessed as inhibition of bacterial growth. The class given is functional, organism-based.
Series [9] can be described thus: Inhibition of Escherichia coli K-12 70S ribosome poly(U)-programmed ribosome (complex C) bearing tRNAPhe at E-site and Ac[3H]Phe-tRNA at P-site assessed as reduction in peptide bond formation using puromycin(S) substrate.
The test system of series [10] is Escherichia coli. In words: Antibacterial activity against Escherichia coli lacking chromosomal rrn alleles and containing pKK35 plasmids possessing 23S rRNA A2058G mutant assessed as inhibition of bacterial growth. The class given is functional, organism-based.
Series [11] has as its system Escherichia coli. Nature of the series: Ratio of Vmax to Km for Escherichia coli chloramphenicol acetyltransferase assessed as coenzyme A formation using acetyl coenzyme A at 0.154 mM.
Series [12] relates to Escherichia coli. In words: Antibacterial activity against Escherichia coli lacking chromosomal rrn alleles and containing pKK35 plasmids possessing 23S rRNA A2503C mutant assessed as inhibition of bacterial growth. The class given is functional, organism-based.
For series [13], the system named is Staphylococcus aureus. Nature of the series: Antibacterial activity against wild type Staphylococcus aureus assessed as inhibition of bacterial growth. The class given is functional, organism-based.
Series [14] relates to Staphylococcus aureus. Nature of the series: Antibacterial activity against wild type Staphylococcus aureus assessed as inhibition of bacterial growth at antibacterial IC50 level in presence of 10 times IC50 levels of spermine. The class given is functional, organism-based. In outline:
as §1

Series [15] has as its system Staphylococcus aureus. In words: Antibacterial activity against wild type Staphylococcus aureus assessed as inhibition of bacterial growth at antibacterial IC50 level in presence of 10 times IC50 levels of spermidine. The class given is functional, organism-based. In outline:
as §1

The subject of series [16] is Staphylococcus aureus. Nature of the series: Antibacterial activity against wild type Staphylococcus aureus assessed as inhibition of bacterial growth at antibacterial IC50 level in presence of 10 times IC50 levels of putrescine. The class given is functional, organism-based. In outline: as §1
Series [17] has as its system Escherichia coli. Nature of the series: Activity of Escherichia coli chloramphenicol acetyltransferase assessed as coenzyme A formation using acetyl coenzyme A at 0.154 mM.
Series [18] concerns Escherichia coli. In words: Antibacterial activity against wild type Escherichia coli K-12 assessed as inhibition of bacterial growth at antibacterial IC50 level in presence of 10 times IC50 levels of spermidine. The class given is functional, organism-based. In outline: as §1
Series [19] relates to Staphylococcus aureus. Nature of the series: Antibacterial activity against methicillin-resistant Staphylococcus aureus GRE2272 assessed as inhibition of bacterial growth. The class given is functional, organism-based.
Series [20] relates to Escherichia coli. Nature of the series: Reduction in putrescine content in Escherichia coli K-12 at 9.4 uM by UV and mass spectrometry (reference value: 7.6 +/- 1.2 umol/g w.w). The class given is functional.
Series [21] has as its system Escherichia coli. In words: Reduction in spermidine content in Escherichia coli K-12 at 9.4 uM after 3 hrs by UV and mass spectrometry. The class given is functional. Conditions: K-12, 3 h.
The test system of series [22] is Escherichia coli. In words: Reduction in spermidine content in Escherichia coli K-12 at 9.4 uM by UV and mass spectrometry (reference value: 1.63 +/- 0.5 umol/g w.w). The class given is functional.
Series [23] has as its system Escherichia coli K-12. In words: Drug level in Escherichia coli K-12 at 9.4 uM by RP-HPLC method. The class given is ADME, organism-based. The following applies: in vivo.
Series [24] has as its system Escherichia coli. In words: Reduction in protein content in Escherichia coli K-12 at 9.4 uM (reference value: 57 +/- 6.35 mg/g w.w). The class given is functional.
Series [25] deals with Escherichia coli. In words: Reduction in putrescine content in Escherichia coli K-12 at 9.4 uM after 3 hrs by UV and mass spectrometry. The class given is functional. The following applies: K-12, 3 h.
For series [26], the system named is Escherichia coli K-12. Nature of the series: Drug metabolism in Escherichia coli K-12 assessed as N8,N8-dibenzylspermidine formation at 9.4 uM by RP-HPLC method. The class given is ADME, organism-based. The following applies: escherichia coli k-12, in vivo. In outline:
(§3)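 Washed cells homogenized in 0.6 M HClO4 and centrifuged. Supernatant checked by RP-HPLC for released N8,N8-dibenzylspermidine.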

Series [27] relates to Escherichia coli. Nature of the series: Reduction in putrescine content in Escherichia coli K-12 at 35.5 uM by UV and mass spectrometry (reference value: 7.6 +/- 1.2 umol/g w.w). The class given is functional.
The test system of series [28] is Escherichia coli. In words: Reduction in spermidine content in Escherichia coli K-12 at 35.5 uM by UV and mass spectrometry (reference value: 1.63 +/- 0.5 umol/g w.w). The class given is functional.
Series [29] has as its system Escherichia coli. Nature of the series: Reduction in protein content in Escherichia coli K-12 at 35.5 uM (reference value: 57 +/- 6.35 mg/g w.w). The class given is functional.
Series [30] deals with Escherichia coli. In words: Reduction in putrescine content in Escherichia coli K-12 at 35.5 uM after 3 hrs by UV and mass spectrometry. The class given is functional. Conditions: K-12, 3 h.
Series [31] deals with Escherichia coli K-12. Nature of the series: Drug metabolism in Escherichia coli K-12 assessed as N8,N8-dibenzylspermidine formation at 35.5 uM by RP-HPLC method. The class given is ADME, organism-based. Conditions: escherichia coli k-12, in vivo. In outline:
as §3

In series [32] the test system is Escherichia coli K-12. Nature of the series: Drug level in Escherichia coli K-12 at 35.5 uM by RP-HPLC method. The class given is ADME, organism-based. Conditions: in vivo.
Series [33] deals with Escherichia coli. In words: Reduction in spermidine content in Escherichia coli K-12 at 35.5 uM after 3 hrs by UV and mass spectrometry. The class given is functional. The following applies: K-12, 3 h.

The source made the active and inactive calls. No cut-off for these calls is given here.

In the case of `O=C(N[C@H](CO)[C@H](O)c1ccc([N+](=O)[O-])cc1)C(Cl)Cl` [CHLORAMPHENICOL], the “growth inhibition (GI)” value in series [1], in [4], in [14], in series [15], in series [16] and in series [18] was “Active” in each case. In addition, the “Ratio IC50” value in [2] stood at 3. Besides, the IC50 in series [3] was found to be 6 µM; in series [5], 2 µM; in [6] it was 110 µM; in series [7] it was 14.5 µM; in series [8], 6.2 µM; in series [10], 15.5 µM. In addition, the IC50 in series [12] is 24.7 µM; in series [13], 3.1 µM; in [19] it was 8 µM. The Ki in series [9] worked out at 0.88 µM. Besides, the Vmax/Km in series [11] turned out to be 0.139 min⁻¹. Further, the Michaelis-Menten constant (Km) in [17] stood at 59.3 µM. The Vmax in [17] came out at 8.23 µM/min.

`NCCCNCCCCNCCCNC(=O)CCC(=O)N[C@H](CO)[C@H](O)c1ccc([N+](=O)[O-])cc1`: the IC50 in series [3] was greater than 200 µM; in series [5], greater than 100 µM; in series [6], greater than 200 µM; in series [7] it was greater than 200 µM; in series [8], greater than 100 µM; in series [10] it was greater than 100 µM. Further, the IC50 is greater than 100 µM in series [12], 45.3 µM in series [13] and greater than 200 µM in series [19].

For the molecule `NCCCN(CCCCN(Cc1ccccc1)Cc1ccccc1)C(=O)CCC(=O)N[C@H](CO)[C@H](O)c1ccc([N+](=O)[O-])cc1` [listing 1 of 2 here], the Activity in [20] was 1.14 µmol/g; in series [22], 0.47 µmol/g; in series [24], 13.1 mg/g. The inhibition at 9.4 µM amounted to 80% in series [21] and 75% in [25]. For the same molecule, the concentration for half-maximal inhibition (IC50) stood at 9 µM in series [3]; 9 µM in [5]; 19 µM in series [6]; 10 µM in series [7]; 9.4 µM in [8]; 9.4 µM in [10]. Moreover, the IC50 worked out at 9.4 µM in series [12], 4.7 µM in series [13] and 7 µM in [19]. Also, the Drug uptake in [23] was determined as 1.06 µM. In addition, in [26], the Drug metabolism result is on record as “metabolite_notdetected”.

As for `NCCCN(CCCCN(Cc1ccccc1)Cc1ccccc1)C(=O)CCC(=O)N[C@H](CO)[C@H](O)c1ccc([N+](=O)[O-])cc1` [listing 2 of 2 here], the “growth inhibition (GI)” value in series [1], in series [4], in series [14], in series [15], in [16] and in series [18] was “inactive” in each case. In series [11], the Vmax/Km was found to be 0.041 min⁻¹. Also, the Km in series [17] turned out to be 37.7 µM. In addition, the Vmax in [17] stood at 1.54 µM/min.

With `O=C(CCC(=O)N[C@H](CO)[C@H](O)c1ccc([N+](=O)[O-])cc1)NCCCNCCCCN(Cc1ccccc1)Cc1ccccc1`, the Activity in [27] was 0.46 µmol/g; in series [28], 0.35 µmol/g; in series [29], 21.8 mg/g. Moreover, the “growth inhibition (GI)” value in series [1], in [4], in series [14], in series [15], in series [16] and in series [18] was “inactive” in each case. Also, the IC50 is greater than 100 µM in series [3]; 33.4 µM in series [5]; 42.5 µM in series [6]; greater than 200 µM in series [7]; 35.5 µM in series [8]; 32.3 µM in series [10]. Also, the values for the IC50 in series [12], in series [13] and in series [19] were 37.1 µM, 13.7 µM and greater than 100 µM, respectively. Moreover, the values for the inhibition at 35.5 µM in [30] and in [33] were 90% and 95%, respectively. For the same molecule, the Drug metabolism entry in [31] is listed as “metabolite_notdetected”. Further, in series [32], the Drug uptake is 3.96 µM. Further, the Ki in series [9] was 0.6 µM. Besides, in [11], the Vmax/Km amounted to 0.085 min⁻¹. Besides, the Km in series [17] is 53.5 µM. In [17], the maximal velocity (Vmax) stood at 4.56 µM/min.
